Measurements collected from several papers.
Lines come from different studies, so protocols differ.
Target: Serine/threonine-protein kinase WNK1 (WNK1, Homo sapiens, UniProt Q9H4A3)

`CCN1CCN(Cc2ccc(C(=O)Nc3ccc(C)c(Oc4ccc5c(c4)CC(=O)N5)c3)cc2C(F)(F)F)CC1` gave a remaining binding of 100% (binding, competition with immobilised ligand; 1 µM).
`CC1CCCN1c1nccc(-c2cnn3ncccc23)n1` (stereo not shown) gave a remaining binding of 98% (binding; 1 µM).
For `Cc1nc(N2CC[C@@H](O)C2)ncc1-c1cc(C(F)(F)F)cc2[nH]ncc12`, the remaining binding was 71% (binding, competition with immobilised ligand; 1 µM).
`O=C(Nc1c[nH]nc1C(=O)NC1CCNCC1)c1cc(F)cc(F)c1` gave a remaining binding of 100% (binding, competition with immobilised ligand; 1 µM).
With `COc1cnc(Nc2cccc(S(N)(=O)=O)c2)nc1N1CCN(c2ccccc2)C(=O)C1` the remaining binding was 0% (binding, competition with immobilised ligand; 1 µM).
For `CC(C)CC(=O)N1CCc2nc(-c3ccc(Br)cc3)nc(N(C)Cc3ccccc3)c2C1`, the remaining binding was 100% (cell-free assay, competition with immobilised ligand; 0.1 µM).
`CN(CCCC(F)(F)F)c1nccc(-c2cnn3ncccc23)n1` gave a remaining binding of 100% (binding; 1 µM).
The remaining binding of `FC(F)(F)Oc1cccc(-c2cnc3ccc(-c4ccncc4)nn23)c1` is reported as 79% (binding, competition with immobilised ligand; 5 µM).
The remaining binding of `O=C(c1ccc(Nc2ncc(Cl)c(-c3ccc(Cl)s3)n2)cc1)N1CCC(N2CCCC2)CC1` is reported as 95% (binding, competition with immobilised ligand; 1 µM).
The remaining binding of `Cc1cnn2ncc(-c3ccnc(N(C)C)n3)c2c1` is reported as 94% (binding; 1 µM).
With `NS(=O)(=O)c1cc(NC(=O)Cc2ccccc2)ccc1Oc1cccc(Cl)c1` the remaining binding was 89% (cell-free assay, competition with immobilised ligand; 1 µM).
The remaining binding of `O=C(c1ccc(Nc2nccc(-c3cc4ccccc4s3)n2)cc1)N1CCC(N2CCCC2)CC1` is reported as 88% (binding, competition with immobilised ligand; 1 µM).
`Cc1nccc(COC(=O)N2C[C@@H]3[C@@H](CNC(=O)c4ccc5[nH]nnc5c4)[C@@H]3C2)n1` gave a remaining binding of 86% (cell-free assay, competition with immobilised ligand; 1 µM).
The remaining binding of `CN(C)c1nccc(-c2cnc3ncccn23)n1` is reported as 100% (binding; 1 µM).
`c1cncc(-c2cccc(Nc3nccc(NC4CCCCC4)n3)c2)c1` has a remaining binding of 87% (binding, competition with immobilised ligand; 10 µM).
The remaining binding of `O=C1NC(c2ccccn2)Sc2ccccc21` (stereo not shown) is reported as 91% (cell-free assay, competition with immobilised ligand; 1 µM).
`c1cnn2ncc(-c3ccnc(N4CCC45COC5)n3)c2c1` has a remaining binding of 100% (binding; 1 µM).
`NS(=O)(=O)c1cc(NC(=O)C2(c3ccccc3Cl)CC2)ccc1Oc1cccc(Cl)c1` has a remaining binding of 88% (cell-free assay, competition with immobilised ligand; 1 µM).
`N[C@H]1CCN(c2nccc(-c3cnn4ncccc34)n2)C1` has a remaining binding of 8.4% (binding; 1 µM).
